Measurements reported in ChEMBL document CHEMBL3286121, “Synthesis of 5-methyl phenanthridium derivatives: a new class of human DOPA decarboxylase inhibitors” (Bioorg Med Chem Lett, 2014).

Target: T1, Aromatic-L-amino-acid decarboxylase (Homo sapiens, UniProt P20711)
T1 sequence (P20711 whole entry): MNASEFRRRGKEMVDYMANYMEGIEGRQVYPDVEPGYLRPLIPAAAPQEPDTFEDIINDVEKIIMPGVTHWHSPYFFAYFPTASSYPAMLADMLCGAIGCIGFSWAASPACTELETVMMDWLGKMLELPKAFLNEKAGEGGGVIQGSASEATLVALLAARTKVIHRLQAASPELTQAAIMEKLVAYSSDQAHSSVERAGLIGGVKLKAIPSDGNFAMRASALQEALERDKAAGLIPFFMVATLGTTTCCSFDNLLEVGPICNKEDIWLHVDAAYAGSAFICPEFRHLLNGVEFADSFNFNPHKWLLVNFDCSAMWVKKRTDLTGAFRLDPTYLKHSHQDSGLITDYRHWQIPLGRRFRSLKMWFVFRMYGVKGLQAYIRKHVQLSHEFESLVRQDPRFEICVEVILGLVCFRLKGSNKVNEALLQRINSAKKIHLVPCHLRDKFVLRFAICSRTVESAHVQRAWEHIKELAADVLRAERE
Test: Inhibition of recombinant human DOPA decarboxylase assessed as inhibition of dopamine production after 30 mins by HPLC method
Settings: not given; call rule not given here
Method in brief: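 Recombinant human enzyme reacted with L-DOPA (1 mM final) and PLP cofactor in pH 6.8 buffer, enzyme […] final, with or without compound, 37 °C for 30 min; stopped by heating at 100 °C for 2 min. Dopamine formed quantified by HPLC, 0.2% formic acid/methanol 9:1 eluent, UV 280 nm. IC50 from dose-response curves, 6 concentrations, each in duplicate.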

SMILES	IC50
COc1ccc2cc3[n+](cc2c1OC)CCc1cc2c(cc1-3)OCO2 [BERBERINE]	Not Active
CN1Cc2c(ccc3c2OCO3)-c2ccc3cc4c(cc3c21)OCO4 [DIHYDROSANGUINARINE]	Not Active

Same assay, conditions: read-out: IC50

SMILES	IC50 [µM]
COc1ccc2c(c1)c[n+](C)c1ccc(OC)cc21	190
COc1ccc2c(c1)c1cc(OC)c(OC)cc1c[n+]2C	1170
COc1ccc2c(c1)c[n+](C)c1ccc(O)cc21	120
COc1cc2c[n+](C)c3ccccc3c2cc1OC	3500
C[n+]1cc2ccccc2c2ccccc21	400
COc1cc2c[n+](C)c3ccc(F)cc3c2cc1OC	2690
COc1cc2c[n+](C)c3ccc(Cl)cc3c2cc1OC	1390
COc1cc2c[n+](C)c3ccc(C)cc3c2cc1OC	1490
COc1ccc2c(c1)c[n+](C)c1ccccc21	950
COc1ccc2c(c1)c[n+](C)c1ccc(F)cc21	570
COc1ccc2c(c1)c[n+](C)c1ccc(Cl)cc21	930
COc1ccc2c(c1)c[n+](C)c1ccc(C)cc21	600
COc1ccc2c(c[n+](C)c3c4cc5c(cc4ccc23)OCO5)c1OC [CHELERYTHRINE]	1280
COc1cc2c[n+](C)c3c4cc5c(cc4ccc3c2cc1OC)OCO5 [NITIDINE]	1340
C[n+]1cc2c3c(ccc2c2ccc4cc5c(cc4c21)OCO5)OCO3 [SANGUINARIUM CHLORIDE]	200
